Assay results taken from ChEMBL document CHEMBL1921800, “Molecular modeling: a search for a calpain inhibitor as a new treatment for cataractogenesis” (J Med Chem, 2011).
Residues, ends and D or L forms follow the SMILES beside them. *: point of attachment. Tos = Cc1ccc(S(=O)(=O)*)cc1; Ms = CS(=O)(=O)*

Legend:
[1] = molecular target: T1, Calpain-2 catalytic subunit (Homo sapiens, UniProt P17655); experiment: Inhibition of CAPN2 using BODIPY-labeled casein substrate by fluorometric analysis
T1 sequence (P17655 whole entry): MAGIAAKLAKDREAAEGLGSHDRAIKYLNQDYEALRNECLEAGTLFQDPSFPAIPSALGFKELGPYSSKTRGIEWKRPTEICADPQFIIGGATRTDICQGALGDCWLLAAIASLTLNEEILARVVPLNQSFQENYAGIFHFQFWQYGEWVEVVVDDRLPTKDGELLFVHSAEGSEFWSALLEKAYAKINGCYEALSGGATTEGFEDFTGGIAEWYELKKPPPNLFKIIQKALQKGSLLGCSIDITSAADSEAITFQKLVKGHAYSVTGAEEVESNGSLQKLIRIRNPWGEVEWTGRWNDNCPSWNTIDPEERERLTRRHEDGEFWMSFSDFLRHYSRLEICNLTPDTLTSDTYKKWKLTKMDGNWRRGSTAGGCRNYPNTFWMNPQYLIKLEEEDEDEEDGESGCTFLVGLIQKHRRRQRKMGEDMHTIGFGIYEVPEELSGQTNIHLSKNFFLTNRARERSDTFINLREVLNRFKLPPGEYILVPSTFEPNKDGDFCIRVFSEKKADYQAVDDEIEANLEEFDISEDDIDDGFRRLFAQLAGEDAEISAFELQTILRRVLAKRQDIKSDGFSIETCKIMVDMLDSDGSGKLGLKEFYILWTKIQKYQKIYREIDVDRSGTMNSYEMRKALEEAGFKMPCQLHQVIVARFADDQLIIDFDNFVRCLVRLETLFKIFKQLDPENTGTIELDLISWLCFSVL
Outline: (§1)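 Quenched fluorogenic substrate: casein labelled with BODIPY (4,4-difluoro-5,7-dimethyl-4-bora-3a,4a-diaza-s-indacene-3-propionic acid). Proteolysis relieves the quenching, and the resulting rise in fluorescence is the read-out. IC50 was determined with an established protocol at the Lincoln University laboratory.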

[2] = molecular target: T2, Calpain-1 catalytic subunit (Rattus norvegicus, UniProt P97571); experiment: Inhibition of rat CAPN1 using BODIPY-labeled casein substrate by fluorometric analysis
T2 sequence (P97571 whole entry): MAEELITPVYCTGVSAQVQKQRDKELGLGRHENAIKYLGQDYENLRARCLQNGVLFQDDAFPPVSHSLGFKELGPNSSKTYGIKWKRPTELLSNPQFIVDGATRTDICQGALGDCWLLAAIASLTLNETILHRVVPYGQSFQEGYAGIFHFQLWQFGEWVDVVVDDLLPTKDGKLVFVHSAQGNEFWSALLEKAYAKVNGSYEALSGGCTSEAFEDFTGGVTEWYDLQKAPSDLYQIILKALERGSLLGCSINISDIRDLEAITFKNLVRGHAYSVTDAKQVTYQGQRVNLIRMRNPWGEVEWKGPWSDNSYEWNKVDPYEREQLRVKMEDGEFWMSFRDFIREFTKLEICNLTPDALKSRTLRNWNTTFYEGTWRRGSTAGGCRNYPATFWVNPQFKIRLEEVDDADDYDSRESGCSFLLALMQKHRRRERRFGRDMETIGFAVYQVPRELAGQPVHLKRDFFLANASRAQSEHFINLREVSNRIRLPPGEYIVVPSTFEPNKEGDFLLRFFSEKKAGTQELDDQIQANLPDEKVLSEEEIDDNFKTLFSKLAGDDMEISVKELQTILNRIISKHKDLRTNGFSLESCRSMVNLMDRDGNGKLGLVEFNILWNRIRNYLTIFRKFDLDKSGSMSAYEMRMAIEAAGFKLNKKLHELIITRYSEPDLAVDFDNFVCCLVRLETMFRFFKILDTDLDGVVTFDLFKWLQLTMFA

[3] = Inhibition of ovine CAPN1 using BODIPY-labeled casein substrate by fluorometric analysis; set-up: species or system Ovis aries; outline: as §1
[4] = Inhibition of ovine CAPN2 using BODIPY-labeled casein substrate by fluorometric analysis; set-up: species or system Ovis aries; outline: as §1

Row | SMILES | IC50 [2] [nM] | IC50 [3] [nM] | IC50 [4] [nM] | also measured
1 | CC(C)C[C@@H]1NC(=O)[C@@H](NC(=O)OCc2ccccc2)Cc2ccc(cc2)OCCC[C@@H](C=O)NC1=O | – | – | – | IC50 [1]: 850 nM
2 | CC(C)C[C@@H]1NC(=O)[C@@H](NC(=O)OCc2ccccc2)Cc2ccc(cc2)OCCC[C@@H](CO)NC1=O | – | – | – | IC50 [1]: 31000 nM
3 | CC(C)[C@@H]1NC(=O)[C@@H](NC(=O)OCc2ccccc2)Cc2ccc(cc2)OCCCC[C@@H](C=O)NC1=O | – | – | – | IC50 [1]: 85 nM
4 | CC(C)C[C@@H]1NC(=O)[C@@H](NC(=O)OCc2ccccc2)Cc2ccc(cc2)OCCCCSC[C@@H](C=O)NC1=O | – | – | – | IC50 [1]: 1010 nM
5 | CC(C)C[C@@H]1NC(=O)[C@@H](NC(=O)OCc2ccccc2)Cc2ccc(cc2)OCCCCSC[C@@H](CO)NC1=O | – | – | – | IC50 [1]: 28000 nM
6 | CC(C)C[C@@H](C=O)NC(=O)[C@@H](NS(=O)(=O)c1ccc2ccccc2c1)C(C)C | 10 | – | – | –
7 | CC(C)[C@H](NS(=O)(=O)c1ccc2ccccc2c1)C(=O)N[C@H](C=O)Cc1ccccc1 | 14 | – | – | –
8 | CC(C)[C@H](NS(=O)(=O)c1ccc(F)cc1)C(=O)N[C@H](C=O)Cc1ccccc1 | 27 | – | – | –
9 | CC(C)[C@H](NS(=O)(=O)c1ccc(F)cc1)C(=O)N[C@H](C=O)Cc1c[nH]c2ccccc12 | 23 | – | – | –
10 | CC(C)[C@H](NS(=O)(=O)c1ccc(F)cc1)C(=O)N[C@@H](C)C=O | 630 | – | – | –
11 | CC(C)C[C@@H](C=O)NC(=O)[C@@H](NS(=O)(=O)c1ccc(Cl)cc1)C(C)C | 31 | – | – | –
12 | CC(C)[C@H](NS(=O)(=O)c1ccc(Cl)cc1)C(=O)N[C@H](C=O)Cc1ccccc1 | 14 | – | – | –
13 | CC(C)[C@H](NS(=O)(=O)c1ccc(Cl)cc1)C(=O)N[C@H](C=O)Cc1c[nH]c2ccccc12 | 13 | – | – | –
14 | CCC[C@H](NS(=O)(=O)c1ccc(F)cc1)C(=O)N[C@H](C=O)CC(C)C | 130 | – | – | –
15 | CCCC[C@H](NS(=O)(=O)c1ccc(F)cc1)C(=O)N[C@H](C=O)CC(C)C | 260 | – | – | –
16 | CC(C)C[C@@H](C=O)NC(=O)[C@H](C(C)C)N(C)S(=O)(=O)c1ccc(F)cc1 | 21000 | – | – | –
17 | CC(C)C[C@@H](C=O)NC(=O)[C@@H](NS(=O)(=O)c1ccc(F)cc1)C(C)C | – | 130 | 80 | –
18 | CC(C)C[C@@H](C=O)NC(=O)[C@@H](NC(=O)c1ccc[nH]1)C(C)C | – | 650 | 315 | –
19 | CC(C)C[C@@H](C=O)NC(=O)[C@@H](NC(=O)c1ccco1)C(C)C | – | 790 | 135 | –
20 | CC(C)C[C@@H](C=O)NC(=O)[C@@H](NC(=O)c1cccs1)C(C)C | – | 680 | 100 | –
21 | CC(C)C[C@@H](C=O)NC(=O)[C@@H](NC(=O)c1ccc(C=O)o1)C(C)C | – | 960 | 100 | –
22 | CC(C)C[C@@H](C=O)NC(=O)[C@@H](NC(=O)c1ccc(C=O)s1)C(C)C | – | 440 | 85 | –
23 | Cc1ccc(C(=O)N[C@H](C(=O)N[C@H](C=O)CC(C)C)C(C)C)[nH]1 | – | 340 | 110 | –
24 | COC(=O)c1ccc(C(=O)N[C@H](C(=O)N[C@H](C=O)CC(C)C)C(C)C)[nH]1 | – | 290 | 140 | –
25 | CC(C)C[C@@H](C=O)NC(=O)[C@@H](NC(=O)c1cc(C=O)c[nH]1)C(C)C | – | 530 | 100 | –
26 | CC(C)C[C@@H](C=O)NC(=O)[C@@H](NC(=O)c1ccc(C=O)[nH]1)C(C)C | – | 290 | 25 | –
27 | CC(C)C[C@@H](C=O)NC(=O)[C@@H](NC(=O)c1ccc(C=O)n1C)C(C)C | – | 150 | 150 | –
28 | CC(C)C[C@@H](C=O)NC(=O)[C@@H](NS(C)(=O)=O)C(C)C (Ms-Val-Leu-aldehyde) | 830 | – | – | –
29 | Cc1ccc(S(=O)(=O)N[C@H](C(=O)N[C@H](C=O)CC(C)C)C(C)C)cc1 (Tos-Val-Leu-aldehyde) | 28 | – | – | –
30 | Cc1ccc(S(=O)(=O)N[C@H](C(=O)N[C@H](C=O)Cc2ccccc2)C(C)C)cc1 (Tos-Val-Phe-aldehyde) | 18 | – | – | –
